Results on one compound are retold here after PMC4857835 (Investigative Ophthalmology & Visual Science, 2016).

The test system of series [1] is VEGF-induced retinal thickening. Description: VEGF-induced retinal thickening in mice. The class given is in vivo, WT mice (C57Bl/6). As to conditions: 1.60 mg/kg/d s.c. osmotic pump, VEGF 100 ng/eye.
The target of the next series is plasmin (Homo sapiens, UniProt P00747). In words: Trypsin-like protease enzyme activity assay. The series is classed as biochemical. The method in brief: (§1)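 Each human protease (plasmin, thrombin, trypsin, KLK1, factor XIa) is run with a suitable fluorogenic substrate. Km comes from a standard Michaelis-Menten transformation, and assays run at substrate Km. Fluorescence is read over 5 min and the linear rate per min is expressed as % activity. IC50 is 50% inhibition of uninhibited activity, and fold selectivity is relative to the human PKal IC50.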
plasmin, sequence (P00747 581-810 limits assumed): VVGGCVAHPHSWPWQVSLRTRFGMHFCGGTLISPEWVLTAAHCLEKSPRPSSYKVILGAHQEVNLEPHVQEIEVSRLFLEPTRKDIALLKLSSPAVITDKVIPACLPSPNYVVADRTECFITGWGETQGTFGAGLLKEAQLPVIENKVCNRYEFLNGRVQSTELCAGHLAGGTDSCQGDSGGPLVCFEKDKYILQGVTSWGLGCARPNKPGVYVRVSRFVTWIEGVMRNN
plasmin, sequence (P00747 97-580 partner limits assumed): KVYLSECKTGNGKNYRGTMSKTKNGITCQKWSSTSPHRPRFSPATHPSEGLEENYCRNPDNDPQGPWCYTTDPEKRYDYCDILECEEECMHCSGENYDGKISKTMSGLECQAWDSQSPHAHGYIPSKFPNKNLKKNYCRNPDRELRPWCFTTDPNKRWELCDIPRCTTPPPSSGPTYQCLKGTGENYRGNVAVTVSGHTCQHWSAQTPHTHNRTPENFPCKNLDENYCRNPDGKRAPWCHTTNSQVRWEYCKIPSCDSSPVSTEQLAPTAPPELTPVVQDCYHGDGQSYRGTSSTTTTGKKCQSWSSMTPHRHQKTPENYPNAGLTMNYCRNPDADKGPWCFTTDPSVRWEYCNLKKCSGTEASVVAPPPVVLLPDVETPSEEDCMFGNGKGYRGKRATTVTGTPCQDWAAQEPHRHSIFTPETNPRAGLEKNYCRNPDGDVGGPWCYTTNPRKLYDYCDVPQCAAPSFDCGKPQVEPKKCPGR

A further series addresses KLK1 tissue kallikrein (Homo sapiens, UniProt P06870). Description: Trypsin-like protease enzyme activity assay. The series is classed as biochemical. In outline:
as §1

For series [2], the target named is rat PKal (plasma kallikrein) (Rattus norvegicus, UniProt P14272). Description: PKal protease activity assay, fluorogenic substrate H-D-Pro-Phe-Arg-AFC. The series is classed as biochemical. The method in brief:
(§2)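 Purified mouse or rat plasma kallikrein with fluorogenic H-D-Pro-Phe-Arg-AFC at substrate Km, with test compound present. Liberated fluorescence is monitored over 5 min and the linear rate per min is calculated. IC50 is the inhibitor concentration giving 50% inhibition of uninhibited enzyme activity (100%).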

Series [3] can be described thus: In vivo pharmacokinetics following subcutaneous dosing. The arrangement: species or system male SD rats. As to conditions: male, SD, rat, plasma, sc, 10 mg/kg.
The next series concerns the target thrombin (Homo sapiens, UniProt P00734). In words: Trypsin-like protease enzyme activity assay. The class given is biochemical. In outline: as §1
A further series has as its target factor XIa (Homo sapiens, UniProt P03951). In words: Trypsin-like protease enzyme activity assay. The class given is biochemical. The method in brief: as §1
Series [4] has as its system VEGF-induced retinal thickening. In words: VEGF-induced retinal thickening in rats. The series is classed as in vivo, Sprague-Dawley rats. As to conditions: 0.58 mg/kg/d s.c. osmotic pump, VEGF 10 ng/eye, 48 hours, P < 0.001. The method in brief: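 Male Sprague-Dawley rats (10 weeks) got test compound 0.58 mg/kg/d or vehicle (10% PEG400 in PBS) by s.c. osmotic pump, started 1 day before 5 µL intravitreal VEGF 10 ng/eye or PBS. SD-OCT (2.5×2.5 mm volume centred on the optic nerve head) gave RPE-to-RNFL thickness 800 µm from centre at baseline, 24 and 48 h. Change from baseline was compared with vehicle-treated rats.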

For series [5], the target named is human PKal (plasma kallikrein) (Homo sapiens, UniProt P03952). Description: PKal protease activity assay, fluorogenic substrate H-D-Pro-Phe-Arg-AFC. The series is classed as biochemical. In outline:
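Purified human plasma kallikrein with fluorogenic H-D-Pro-Phe-Arg-AFC at its Km concentration, plus test compound. Fluorescence is followed over 5 min and the linear rate per min is taken. IC50 is the concentration giving 50% inhibition of uninhibited activity (100%). Fold selectivity is each related protease's IC50 relative to the human PKal IC50.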

Another series concerns the target trypsin. Description: Trypsin-like protease enzyme activity assay. The class given is biochemical, human. The method in brief:
as §1

Series [6] deals with mouse PKal (plasma kallikrein) (Mus musculus, UniProt P26262). Description: PKal protease activity assay, fluorogenic substrate H-D-Pro-Phe-Arg-AFC. The series is classed as biochemical. The method in brief:
as §2

Bounds are passed on as bounds.

human PKal (plasma kallikrein), sequence (P03952 391-638 limits assumed): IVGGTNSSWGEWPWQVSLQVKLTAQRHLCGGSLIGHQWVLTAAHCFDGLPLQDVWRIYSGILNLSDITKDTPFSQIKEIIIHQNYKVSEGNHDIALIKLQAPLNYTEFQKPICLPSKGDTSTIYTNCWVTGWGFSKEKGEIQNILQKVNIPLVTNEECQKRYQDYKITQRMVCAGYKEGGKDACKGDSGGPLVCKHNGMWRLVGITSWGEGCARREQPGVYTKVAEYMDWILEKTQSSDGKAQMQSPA
human PKal (plasma kallikrein), sequence (P03952 20-390 partner limits assumed): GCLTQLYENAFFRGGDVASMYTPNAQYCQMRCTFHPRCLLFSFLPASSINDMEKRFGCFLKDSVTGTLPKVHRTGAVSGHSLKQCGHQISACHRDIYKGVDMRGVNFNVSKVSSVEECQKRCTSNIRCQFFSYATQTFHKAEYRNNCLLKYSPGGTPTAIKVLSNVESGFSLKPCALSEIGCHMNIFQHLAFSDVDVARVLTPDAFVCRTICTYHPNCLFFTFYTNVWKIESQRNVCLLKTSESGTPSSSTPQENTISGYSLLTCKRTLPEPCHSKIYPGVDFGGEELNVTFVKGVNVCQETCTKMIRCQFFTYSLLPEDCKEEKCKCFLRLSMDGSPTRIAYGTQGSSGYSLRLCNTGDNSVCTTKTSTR
KLK1 tissue kallikrein, sequence (P06870 25-262): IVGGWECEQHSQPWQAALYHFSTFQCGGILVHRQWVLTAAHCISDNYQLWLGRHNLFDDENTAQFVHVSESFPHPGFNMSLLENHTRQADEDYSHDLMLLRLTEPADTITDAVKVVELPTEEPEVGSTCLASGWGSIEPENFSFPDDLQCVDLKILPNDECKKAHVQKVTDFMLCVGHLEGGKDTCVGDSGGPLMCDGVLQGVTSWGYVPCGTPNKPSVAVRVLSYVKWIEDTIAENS
factor XIa, sequence (P03951 388-625 limits assumed): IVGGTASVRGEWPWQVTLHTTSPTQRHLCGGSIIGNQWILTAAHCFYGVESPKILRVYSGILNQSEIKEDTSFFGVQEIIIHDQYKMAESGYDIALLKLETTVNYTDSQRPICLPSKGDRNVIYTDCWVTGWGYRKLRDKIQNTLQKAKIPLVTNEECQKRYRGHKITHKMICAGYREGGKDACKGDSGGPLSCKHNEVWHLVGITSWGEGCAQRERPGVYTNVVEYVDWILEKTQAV
factor XIa, sequence (P03951 19-387 partner limits assumed): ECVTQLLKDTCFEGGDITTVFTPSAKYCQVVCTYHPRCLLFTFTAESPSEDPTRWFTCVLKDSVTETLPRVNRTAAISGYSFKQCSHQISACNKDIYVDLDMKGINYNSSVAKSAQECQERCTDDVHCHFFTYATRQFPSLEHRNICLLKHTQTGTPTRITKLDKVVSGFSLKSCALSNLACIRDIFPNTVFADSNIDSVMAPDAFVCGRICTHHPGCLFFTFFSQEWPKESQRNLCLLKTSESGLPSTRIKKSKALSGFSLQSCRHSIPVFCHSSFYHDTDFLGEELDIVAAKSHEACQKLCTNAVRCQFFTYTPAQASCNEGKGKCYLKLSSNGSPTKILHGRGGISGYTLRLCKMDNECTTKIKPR
mouse PKal (plasma kallikrein), sequence (P26262 391-638 limits assumed): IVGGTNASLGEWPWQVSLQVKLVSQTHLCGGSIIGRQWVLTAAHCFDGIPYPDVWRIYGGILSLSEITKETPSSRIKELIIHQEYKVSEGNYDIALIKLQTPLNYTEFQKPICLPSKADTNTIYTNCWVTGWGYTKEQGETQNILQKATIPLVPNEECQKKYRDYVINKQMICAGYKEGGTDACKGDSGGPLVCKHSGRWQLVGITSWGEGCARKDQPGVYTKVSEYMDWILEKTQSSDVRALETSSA
mouse PKal (plasma kallikrein), sequence (P26262 20-390 partner limits assumed): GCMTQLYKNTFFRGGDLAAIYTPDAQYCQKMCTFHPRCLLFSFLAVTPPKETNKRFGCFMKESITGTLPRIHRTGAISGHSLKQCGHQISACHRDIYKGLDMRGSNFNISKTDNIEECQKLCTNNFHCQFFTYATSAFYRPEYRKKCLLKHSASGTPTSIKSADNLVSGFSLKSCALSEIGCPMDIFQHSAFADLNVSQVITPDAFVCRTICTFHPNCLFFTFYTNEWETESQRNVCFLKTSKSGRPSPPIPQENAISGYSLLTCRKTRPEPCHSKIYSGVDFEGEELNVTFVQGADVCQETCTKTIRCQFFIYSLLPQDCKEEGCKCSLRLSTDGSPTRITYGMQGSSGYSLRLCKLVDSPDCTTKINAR
rat PKal (plasma kallikrein), sequence (P14272 391-638 limits assumed): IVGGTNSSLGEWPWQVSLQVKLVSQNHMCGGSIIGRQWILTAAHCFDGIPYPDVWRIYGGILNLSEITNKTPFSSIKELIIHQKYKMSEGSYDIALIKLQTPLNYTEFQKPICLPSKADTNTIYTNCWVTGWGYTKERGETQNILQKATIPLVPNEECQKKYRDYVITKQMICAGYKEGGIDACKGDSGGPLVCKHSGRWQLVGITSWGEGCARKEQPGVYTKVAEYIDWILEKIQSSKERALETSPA
rat PKal (plasma kallikrein), sequence (P14272 20-390 partner limits assumed): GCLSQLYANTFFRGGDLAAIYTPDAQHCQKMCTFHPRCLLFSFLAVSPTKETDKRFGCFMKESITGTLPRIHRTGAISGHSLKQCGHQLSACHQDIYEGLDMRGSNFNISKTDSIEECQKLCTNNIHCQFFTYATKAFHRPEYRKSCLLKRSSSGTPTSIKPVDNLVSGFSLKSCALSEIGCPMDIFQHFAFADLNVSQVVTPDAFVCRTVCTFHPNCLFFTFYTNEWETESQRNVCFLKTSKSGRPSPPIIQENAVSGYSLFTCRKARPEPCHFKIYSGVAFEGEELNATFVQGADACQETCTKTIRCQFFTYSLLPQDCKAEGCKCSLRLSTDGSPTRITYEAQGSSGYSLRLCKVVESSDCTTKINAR

As usually defined, the IC50 is the concentration needed to halve the response being measured. One may read the Cmax as the peak of the concentration-time curve. In general, Tmax refers to the time from dosing to the highest level. What is called half-life is the time needed for the level to fall by half in the phase considered. Read a high half-life as slow loss. Take `CCOc1ccc(C[C@@H](N)C(=O)N[C@@H](Cc2ccccc2)C(=O)NC2CCN(C(=N)N)CC2)cc1.O=C(O)C(F)(F)F.O=C(O)C(F)(F)F` [VA999272, (R)-2-amino-N-[(S)-1-(1-carbamimidoyl-piperidin-4-ylcarbamoyl)-2-phenyl-ethyl]-3-(4-ethoxy-phenyl)-propionamide ditrifluoroacetate]: the “reduction of VEGF effect on retinal thickness vs vehicle-treated” value turned out to be 36% in series [1] (24 hours, P = 0.039) and 57% in series [1] (48 hours, P < 0.001). Further, the IC50 was 23.1 µM against plasmin; 33.5 µM at KLK1 tissue kallikrein; 0.00654 ± 0.00076 µM in [2]; 9.1 µM on thrombin; > 10 µM against factor XIa; 0.00398 ± 0.00361 µM in series [5]. Besides, the IC50 is 38.9 µM on trypsin (read-out: Mean IC50 Trypsin, substrate at Km) and 0.00118 ± 0.00025 µM in series [6]. Moreover, the “Fold selectivity to human PKal” value on plasmin (plasmin IC50 vs human PKal IC50) is given as 5821; on KLK1 tissue kallikrein (KLK1 IC50 vs human PKal IC50), 8414; on thrombin (thrombin IC50 vs human PKal IC50), 2291; on factor XIa (factor XIa IC50 vs human PKal IC50) it was >2513; in series [5] (PKal itself (reference)), 1; in the series on trypsin (trypsin IC50 vs human PKal IC50) it was 9772. The Cmax in series [3] came to 974 ng/mL. Further, the Tmax in [3] is 1.5 h. Further, the half-life in [3] is 3.55 h. In series [4], the “reduction of VEGF-induced retinal thickening vs vehicle-treated” value is 53%. Also, the “selectivity to PKal over closely related trypsin-like serine proteases” value in series [5] (vs KLK1, factor XIIa, factor XIa, thrombin, plasmin, trypsin) is > 1000 fold.
